Experimental data: ChEMBL document CHEMBL1156638, “Antibacterial cannabinoids from Cannabis sativa: a structure-activity study” (2008)
In brackets after ≈: the same amount, converted by molar mass.

Tests used:
Format in all cases: functional
Staphylococcus aureus [1] = assay: Antibacterial activity against […] Staphylococcus aureus SA1199B after 18 hrs
Outline: (§1)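 Broth microdilution in Mueller-Hinton broth adjusted to 20 mg/L Ca2+ and 10 mg/L Mg2+. Overnight cultures diluted in 0.9% saline to 5 ×10^5 cfu against a MacFarland standard. Compounds serially diluted twofold, inoculum added, incubated 37 °C for 18 h. DMSO (3.125%) control included. MIC taken as lowest concentration with no visible growth, done in duplicate. MTT (5 mg/mL methanolic) used.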

Staphylococcus aureus [2] = assay: Antibacterial activity against macrolide-resistant Staphylococcus aureus RN4220 after 18 hrs; details: RN4220, 18 h; outline: as §1
Staphylococcus aureus [3] = assay: Antibacterial activity against tetracycline-resistant Staphylococcus aureus XU212 after 18 hrs; details: XU212, 18 h; outline: as §1
Staphylococcus aureus [4] = assay: Antibacterial activity against […] Staphylococcus aureus ATCC 25923 after 18 hrs; details: ATCC 25923, 18 h; outline: as §1
Staphylococcus aureus [5] = assay: Antibacterial activity against epidemic methicillin-resistant Staphylococcus aureus 15 after 18 hrs; outline: as §1
Staphylococcus aureus [6] = assay: Antibacterial activity against epidemic methicillin-resistant Staphylococcus aureus 16 after 18 hrs; outline: as §1

| SMILES | MIC (Staphylococcus aureus [1]) | MIC (Staphylococcus aureus [2]) | MIC (Staphylococcus aureus [3]) | MIC (Staphylococcus aureus [4]) | MIC (Staphylococcus aureus [5]) | MIC (Staphylococcus aureus [6]) |
| --- | --- | --- | --- | --- | --- | --- |
| C=C(C)[C@@H]1CCC(C)=C[C@H]1c1c(OC)cc(CCCCC)cc1OC | > 128 µg/mL | > 128 µg/mL | > 128 µg/mL | > 128 µg/mL | > 128 µg/mL | > 128 µg/mL |
| CCCCCc1cc(O)c(C/C=C(\C)CCC=C(C)C)c(O)c1C(=O)O [CANNABIGEROLIC ACID] | 4 µg/mL (≈ 11.1 µM) | 2 µg/mL (≈ 5.55 µM) | 4 µg/mL (≈ 11.1 µM) | 4 µg/mL (≈ 11.1 µM) | 2 µg/mL (≈ 5.55 µM) | 4 µg/mL (≈ 11.1 µM) |
| CCCCCc1cc(O)cc(O)c1 [WHILE OLIVETOL] | 64 µg/mL (≈ 355 µM) | 64 µg/mL (≈ 355 µM) | 64 µg/mL (≈ 355 µM) | 128 µg/mL (≈ 710 µM) | 64 µg/mL (≈ 355 µM) | 64 µg/mL (≈ 355 µM) |
| CCCCCc1cc(O)c2c(c1)OC(C)(C)[C@@H]1CCC(C)=C[C@@H]21 [DRONABINOL] | 2 µg/mL (≈ 6.36 µM) | 1 µg/mL (≈ 3.18 µM) | 1 µg/mL (≈ 3.18 µM) | 1 µg/mL (≈ 3.18 µM) | 2 µg/mL (≈ 6.36 µM) | 0.5 µg/mL (≈ 1.59 µM) |
| C=C(C)[C@@H]1CCC(C)=C[C@H]1c1c(O)cc(CCCCC)c(C(=O)OC)c1O | > 128 µg/mL | > 128 µg/mL | > 128 µg/mL | > 128 µg/mL | > 128 µg/mL | > 128 µg/mL |
| CCn1cc(C(=O)O)c(=O)c2cc(F)c(N3CCNCC3)cc21 [NORFLOXACIN] | 32 µg/mL (≈ 100 µM) | 1 µg/mL (≈ 3.13 µM) | 4 µg/mL (≈ 12.5 µM) | 1 µg/mL (≈ 3.13 µM) | 0.5 µg/mL (≈ 1.57 µM) | 128 µg/mL (≈ 401 µM) |
| Cc1onc(-c2ccccc2)c1C(=O)N[C@@H]1C(=O)N2[C@@H]1SC(C)(C)[C@@H]2C(=O)O [OXACILLIN] | 0.25 µg/mL (≈ 0.623 µM) | 0.25 µg/mL (≈ 0.623 µM) | 128 µg/mL (≈ 319 µM) | 0.125 µg/mL (≈ 0.311 µM) | 32 µg/mL (≈ 79.7 µM) | > 128 µg/mL |
| C=C(C)[C@@H]1CCC(C)=C[C@H]1c1c(O)cc(CCCCC)cc1O [CANNABIDIOL] | 1 µg/mL (≈ 3.18 µM) | 1 µg/mL (≈ 3.18 µM) | 1 µg/mL (≈ 3.18 µM) | 0.5 µg/mL (≈ 1.59 µM) | 1 µg/mL (≈ 3.18 µM) | 1 µg/mL (≈ 3.18 µM) |
| CCCCCc1cc(O)c(C/C=C(\C)CCC(O)C(C)(C)O)c(O)c1 (configuration not stated) [CARMAGEROL] | 32 µg/mL (≈ 91.3 µM) | 32 µg/mL (≈ 91.3 µM) | 16 µg/mL (≈ 45.6 µM) | 16 µg/mL (≈ 45.6 µM) | 16 µg/mL (≈ 45.6 µM) | 32 µg/mL (≈ 91.3 µM) |
| CCCCCc1cc(O)c(C/C=C(\C)CCC=C(C)C)c(O)c1C(=O)OC | 64 µg/mL (≈ 171 µM) | – | 64 µg/mL (≈ 171 µM) | – | – | – |
| C=C(C)[C@@H]1CCC(C)=C[C@H]1c1c(O)cc(CCCCC)c(C(=O)OCCc2ccccc2)c1O | > 128 µg/mL | > 128 µg/mL | > 128 µg/mL | > 128 µg/mL | > 128 µg/mL | > 128 µg/mL |
| CCCCCc1cc(O)c2c(c1)OC(C)(C)c1ccc(C)cc1-2 [CANNABINOL] | 1 µg/mL (≈ 3.22 µM) | 1 µg/mL (≈ 3.22 µM) | 1 µg/mL (≈ 3.22 µM) | 1 µg/mL (≈ 3.22 µM) | 1 µg/mL (≈ 3.22 µM) | – |
| CCCCCc1cc(O)c(C/C=C(\C)CCC=C(C)C)c(OC)c1 | > 128 µg/mL | > 128 µg/mL | > 128 µg/mL | > 128 µg/mL | > 128 µg/mL | > 128 µg/mL |
| CCCCCc1cc(OC(C)=O)c(C/C=C(\C)CCC=C(C)C)c(OC(C)=O)c1 | > 128 µg/mL | > 128 µg/mL | > 128 µg/mL | > 128 µg/mL | > 128 µg/mL | > 128 µg/mL |
| Oc1cccc(O)c1 [RESORCINOL] | > 256 µg/mL | > 256 µg/mL | > 256 µg/mL | > 256 µg/mL | > 256 µg/mL | > 256 µg/mL |
| CCCCCc1cc(O)c2c(c1)OC(C)(CCC=C(C)C)C=C2 (configuration not stated) [CANNABICHROMENE] | 2 µg/mL (≈ 6.36 µM) | 2 µg/mL (≈ 6.36 µM) | 1 µg/mL (≈ 3.18 µM) | 2 µg/mL (≈ 6.36 µM) | 2 µg/mL (≈ 6.36 µM) | 2 µg/mL (≈ 6.36 µM) |
| CN(C)[C@@H]1C(O)=C(C(N)=O)C(=O)[C@@]2(O)C(O)=C3C(=O)c4c(O)cccc4[C@@](C)(O)[C@H]3C[C@@H]12 [TETRACYCLINE] | 0.25 µg/mL (≈ 0.563 µM) | 0.25 µg/mL (≈ 0.563 µM) | 128 µg/mL (≈ 288 µM) | 0.25 µg/mL (≈ 0.563 µM) | 0.125 µg/mL (≈ 0.281 µM) | 0.125 µg/mL (≈ 0.281 µM) |
| CCCCCc1cc(OC)c(C/C=C(\C)CCC=C(C)C)c(OC)c1 | > 128 µg/mL | > 128 µg/mL | > 128 µg/mL | > 128 µg/mL | > 128 µg/mL | > 128 µg/mL |
| CCCCCc1cc(O)cc(O)c1C/C=C(\C)CCC=C(C)C | 2 µg/mL (≈ 6.32 µM) | 1 µg/mL (≈ 3.16 µM) | 0.5 µg/mL (≈ 1.58 µM) | 1 µg/mL (≈ 3.16 µM) | 2 µg/mL (≈ 6.32 µM) | – |
| CC[C@H]1OC(=O)[C@H](C)[C@@H](O[C@H]2C[C@@](C)(OC)[C@@H](O)[C@H](C)O2)[C@H](C)[C@@H](O[C@@H]2O[C@H](C)C[C@H](N(C)C)[C@H]2O)[C@](C)(O)C[C@@H](C)C(=O)[C@H](C)[C@@H](O)[C@]1(C)O [ERYTHROMYCIN] | 0.25 µg/mL (≈ 0.341 µM) | 64 µg/mL (≈ 87.2 µM) | > 128 µg/mL | 0.25 µg/mL (≈ 0.341 µM) | > 128 µg/mL | > 128 µg/mL |
| C=C(C)C1CCC(C)=CC1c1c(CCCCC)cc(O)c([C@@H]2C=C(C)CC[C@H]2C(=C)C)c1O (some centres not stated) | > 128 µg/mL | > 128 µg/mL | > 128 µg/mL | > 128 µg/mL | > 128 µg/mL | > 128 µg/mL |
| C=C(C)[C@@H]1CCC(C)=C[C@H]1c1c(O)cc(O)cc1CCCCC | 1 µg/mL (≈ 3.18 µM) | 1 µg/mL (≈ 3.18 µM) | 1 µg/mL (≈ 3.18 µM) | 1 µg/mL (≈ 3.18 µM) | 1 µg/mL (≈ 3.18 µM) | 1 µg/mL (≈ 3.18 µM) |
| CCCCCc1cc(O)c(C/C=C(\C)CCC=C(C)C)c(O)c1C(=O)OCCc1ccccc1 | > 128 µg/mL | > 128 µg/mL | > 128 µg/mL | > 128 µg/mL | > 128 µg/mL | > 128 µg/mL |
| C=C(C)[C@@H]1CCC(C)=C[C@H]1c1c(O)cc(CCCCC)cc1OC | > 128 µg/mL | > 128 µg/mL | > 128 µg/mL | > 128 µg/mL | > 128 µg/mL | > 128 µg/mL |
| CCCCCc1cc(O)c(C/C=C(\C)CCC=C(C)C)c(O)c1 [CANNABIGEROL] | 1 µg/mL (≈ 3.16 µM) | 1 µg/mL (≈ 3.16 µM) | 1 µg/mL (≈ 3.16 µM) | 1 µg/mL (≈ 3.16 µM) | 2 µg/mL (≈ 6.32 µM) | 1 µg/mL (≈ 3.16 µM) |
| C=C(C)[C@@H]1CCC(C)=C[C@H]1c1c(O)cc(CCCCC)c(C(=O)O)c1O [CANNABIDIOLIC ACID] | 2 µg/mL (≈ 5.58 µM) | 2 µg/mL (≈ 5.58 µM) | 2 µg/mL (≈ 5.58 µM) | 2 µg/mL (≈ 5.58 µM) | 2 µg/mL (≈ 5.58 µM) | 2 µg/mL (≈ 5.58 µM) |
| CCCCCc1cc2c(c(O)c1C(=O)O)[C@@H]1C=C(C)CC[C@H]1C(C)(C)O2 [DELTA9-TETRAHYDROCANNABINOLIC ACID A] | 8 µg/mL (≈ 22.3 µM) | 4 µg/mL (≈ 11.2 µM) | 8 µg/mL (≈ 22.3 µM) | 4 µg/mL (≈ 11.2 µM) | 8 µg/mL (≈ 22.3 µM) | 4 µg/mL (≈ 11.2 µM) |
| C=C(C)[C@@H]1CCC(C)=C[C@H]1c1c(OC(C)=O)cc(CCCCC)cc1OC(C)=O | > 128 µg/mL | > 128 µg/mL | > 128 µg/mL | > 128 µg/mL | > 128 µg/mL | > 128 µg/mL |
